Results on three compounds are retold here after ChEMBL document CHEMBL4402517, “Rational modification of Mannich base-type derivatives as novel antichagasic compounds: Synthesis, in vitro and in vivo evaluation” (Bioorg Med Chem, 2019).

A short description of data set [1]: Toxicity in BALB/c mouse infected with Trypanosoma cruzi MHOM/Pe/2011/Arequipa;DTU 5 bloodstream trypomastigote assessed as increase in serum total bilirubin level in chronic phase at 20 mg/kg/day, po administered for 5 consecutive days starting from day 70 post infection measured on day 100 post infection relative to control. The conditions noted are these: in vivo. It is filed as organism-based.

Data set [2] in a line: Toxicity in BALB/c mouse infected with Trypanosoma cruzi MHOM/Pe/2011/Arequipa;DTU 5 bloodstream trypomastigote assessed as increase in serum total bilirubin level in acute phase at 20 mg/kg/day, po administered for 5 consecutive days and measured on day 100 post infection by biochemical analysis relative to control. Type of data set: organism-based. Conditions: in vivo.
Data set [3] in a line: Toxicity in BALB/c mouse infected with Trypanosoma cruzi MHOM/Pe/2011/Arequipa;DTU 5 bloodstream trypomastigote assessed as change in serum urea level in chronic phase at 20 mg/kg/day, po administered for 5 consecutive days starting from day 70 post infection and measured at day 76 post infection relative to control. Type of data set: organism-based. The conditions noted are these: in vivo.

Data set [4] can be described thus: Toxicity in BALB/c mouse infected with Trypanosoma cruzi MHOM/Pe/2011/Arequipa;DTU 5 bloodstream trypomastigote assessed as change in serum alkaline phosphatase level in acute phase at 20 mg/kg/day, po administered for 5 consecutive days starting from day 8 post infection and measured at day 14 post infection by biochemical analysis relative to control. Type of data set: organism-based. The conditions noted are these: in vivo.

Data set [5] can be described thus: Toxicity in BALB/c mouse infected with Trypanosoma cruzi MHOM/Pe/2011/Arequipa;DTU 5 bloodstream trypomastigote assessed as change in serum alkaline phosphatase level in acute phase at 20 mg/kg/day, po administered for 5 consecutive days and measured on day 100 post infection by biochemical analysis relative to control. Type of data set: organism-based. Conditions: in vivo.

Data set [6] is described as follows: Toxicity in BALB/c mouse infected with Trypanosoma cruzi MHOM/Pe/2011/Arequipa;DTU 5 bloodstream trypomastigote assessed as increase in serum aspartate aminotransferase level in chronic phase at 20 mg/kg/day, po administered for 5 consecutive days starting from day 70 post infection and measured at day 76 post infection relative to control. Type of data set: organism-based. Conditions: in vivo.

For data set [7], the system named is Trypanosoma cruzi. Briefly: Antitrypanosomal activity against Trypanosoma cruzi MHOM/Pe/2011/Arequipa;DTU 5 epimastigote assessed as effect on parasite glycolytic pathway by measuring change in succinate excretion after 72 hrs by H NMR method. It is filed as functional, organism-based. The procedure, abridged:
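Cells were spun at 800 × g for 10 min and culture supernatants analysed by 1H NMR. Catabolite peaks were expressed as % variation versus untreated parasites.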

A short description of data set [8]: Toxicity in BALB/c mouse infected with Trypanosoma cruzi MHOM/Pe/2011/Arequipa;DTU 5 bloodstream trypomastigote assessed as increase in serum lactate dehydrogenase level in acute phase at 20 mg/kg/day, po administered for 5 consecutive days starting from day 8 post infection and measured on day 100 post infection by biochemical analysis relative to control. Type of data set: organism-based. The conditions noted are these: in vivo.

The nature of data set [9]: Mutagenecity against Salmonella typhimurium TA 102 assessed as number of colonies at 66.7 ug/plate in presence of Sprague-Dawley rat S9 with metabolic activation measured after 48 hrs by Ames test (reference value: 72 +/- 1). It is filed as toxicity, subcellular. The conditions noted are these: salmonella enterica subsp. enterica serovar typhimurium, s9, 48 h. A general note: The Ames test uses bacterial strains that need an amino acid and regain growth without it when mutated back.

Data set [10] in a line: Toxicity in BALB/c mouse infected with Trypanosoma cruzi MHOM/Pe/2011/Arequipa;DTU 5 bloodstream trypomastigote assessed as increase in serum alanine aminotransferase level in acute phase at 20 mg/kg/day, po administered for 5 consecutive days starting from day 8 post infection and measured on day 100 post infection by biochemical analysis relative to control. Type of data set: organism-based. Conditions: in vivo.

A short description of data set [11]: Mutagenecity against Salmonella typhimurium TA1535 assessed as number of colonies at 66.7 ug/plate in absence of Sprague-Dawley rat S9 measured after 48 hrs by Ames test (reference value: 13.3 +/- 2.5). It is filed as toxicity. Conditions: salmonella enterica subsp. enterica serovar typhimurium, s9, 48 h.
Data set [12] can be described thus: Toxicity in BALB/c mouse infected with Trypanosoma cruzi MHOM/Pe/2011/Arequipa;DTU 5 bloodstream trypomastigote assessed as change in serum uric acid level in acute phase at 20 mg/kg/day, po administered for 5 consecutive days starting from day 8 post infection and measured on day 100 post infection by biochemical analysis relative to control. Conditions: in vivo. Type of data set: organism-based.

Data set [13] is described as follows: Toxicity in BALB/c mouse infected with Trypanosoma cruzi MHOM/Pe/2011/Arequipa;DTU 5 bloodstream trypomastigote assessed as change in serum alkaline phosphatase level in chronic phase at 20 mg/kg/day, po administered for 5 consecutive days starting from day 70 post infection measured on day 100 post infection relative to control. It is filed as organism-based. Conditions: in vivo.

Data set [14] can be described thus: Mutagenecity against Salmonella typhimurium TA98 assessed as number of colonies at 22.2 ug/plate in absence of Sprague-Dawley rat S9 measured after 48 hrs by Ames test (reference value: 3 +/- 2.6). It is filed as toxicity. The conditions noted are these: salmonella enterica subsp. enterica serovar typhimurium, s9, 48 h.
Data set [15] in a line: Mutagenecity against Salmonella typhimurium TA 102 assessed as number of colonies at 200 ug/plate in presence of Sprague-Dawley rat S9 with metabolic activation measured after 48 hrs by Ames test (reference value: 72 +/- 1). It is filed as toxicity, subcellular. The conditions noted are these: salmonella enterica subsp. enterica serovar typhimurium, s9, 48 h.
Data set [16] is described as follows: Mutagenecity against Salmonella typhimurium TA 100 assessed as number of colonies at 22.2 ug/plate in presence of Sprague-Dawley rat S9 with metabolic activation e measured after 48 hrs by Ames test (reference value: 47.3 +/- 5.7). It is filed as toxicity, subcellular. Conditions: salmonella enterica subsp. enterica serovar typhimurium, s9, 48 h.
Data set [17] can be described thus: Mutagenecity against Salmonella typhimurium TA 102 assessed as number of colonies at 66.7 ug/plate in absence of Sprague-Dawley rat S9 with metabolic activation measured after 48 hrs by Ames test (reference value: 78.7 +/- 7.8). It is filed as toxicity. Conditions: salmonella enterica subsp. enterica serovar typhimurium, s9, 48 h.
The nature of data set [18]: Mutagenecity against Salmonella typhimurium TA1535 assessed as number of colonies at 200 ug/plate in absence of Sprague-Dawley rat S9 measured after 48 hrs by Ames test (reference value: 13.3 +/- 2.5). It is filed as toxicity. Conditions: salmonella enterica subsp. enterica serovar typhimurium, s9, 48 h.
The nature of data set [19]: Mutagenecity against Salmonella typhimurium TA97a assessed as number of colonies at 66.7 ug/plate in presence of Sprague-Dawley rat S9 with metabolic activation measured after 48 hrs by Ames test (reference value: 55 +/- 7.1). It is filed as toxicity, subcellular. Conditions: salmonella enterica subsp. enterica serovar typhimurium, s9, 48 h.
Data set [20] can be described thus: Toxicity in BALB/c mouse infected with Trypanosoma cruzi MHOM/Pe/2011/Arequipa;DTU 5 bloodstream trypomastigote assessed as decrease in serum aspartate aminotransferase level in chronic phase at 20 mg/kg/day, po administered for 5 consecutive days starting from day 70 post infection measured on day 100 post infection relative to control. It is filed as organism-based. Also on record: scale not given: the % may be the effect or the level left. The conditions noted are these: in vivo.

The nature of data set [21]: Mutagenecity against Salmonella typhimurium TA98 assessed as number of colonies at 200 ug/plate in presence of Sprague-Dawley rat S9 measured after 48 hrs by Ames test (reference value: 4 +/- 2). Type of data set: toxicity, subcellular. The conditions noted are these: salmonella enterica subsp. enterica serovar typhimurium, s9, 48 h.
For data set [22], the system named is Trypanosoma cruzi. Description: Antitrypanosomal activity against Trypanosoma cruzi MHOM/Pe/2011/Arequipa;DTU 5 bloodstream trypomastigotes infected in BALB/c mouse assessed as decrease in splenomegaly in acute phase at 20 mg/kg/day, po administered for 5 consecutive days starting from day 8 post infection relative to untreated control. Type of data set: functional. Also noted: scale not given: the % may be the effect or the level left. The procedure, abridged: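 Female BALB/c mice (three per group) were infected i.p. with 5 × 10^5 Arequipa trypomastigotes and dosed orally at 20 mg/kg/day for 5 days in 5% DMSO/0.5% HPMC. Controls were uninfected and vehicle-only groups. At the end of the experiment spleens were weighed and expressed as % of body weight.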

The nature of data set [23]: Mutagenecity against Salmonella typhimurium TA 102 assessed as number of colonies at 22.2 ug/plate in presence of Sprague-Dawley rat S9 with metabolic activation measured after 48 hrs by Ames test (reference value: 72 +/- 1). Type of data set: toxicity, subcellular. Conditions: salmonella enterica subsp. enterica serovar typhimurium, s9, 48 h.

Activity calls are given as the source filed them. The calls are words filed in the database; no cut-off is given here. A value given as a limit tells only on which side of the number the result lay.

For `O=C(CCN1CCN(c2ccc(C(F)(F)F)cc2)CC1)c1ccc(O)cc1`, the Activity entry in [1] is “<= 20%”; in data set [2], above 40%; in data set [3], above 10%.
As to `O=C(Cn1ccnc1[N+](=O)[O-])NCc1ccccc1` [BENZNIDAZOLE], the Activity in [4] is above 10%; in [5] it was above 10%; in data set [6] it was “<= 10%”; in data set [8], “<= 10%”. Also, the outcome in the data set with Trypanosoma cruzi [7] was Active.
Turning to `O=C(CCN1CCN(c2ccc(Cl)cc2)CC1)c1ccc(O)cc1`, the Activity was 72.3 in [9]; “<= 20%” in data set [10]; 3.7 in [11]; above 10% in data set [12]; above 10% in [13]; 4.7 in [14]. Besides, the Activity is listed as 78 in data set [15]; 47.3 in [16]; 73.3 in data set [17]; 4 in data set [18]; 44 in data set [19]; “<= 10%” in [20]. In addition, the Activity in data set [21] is reported as 2.7; with Trypanosoma cruzi [22] it was 44%; in [23] it was 84.7.
